As usually defined, the IC50 is the concentration needed to halve the response being measured.

For series [1], the target named is T1, Thromboxane A2 receptor (Homo sapiens) (UniProt P21731).
T1 sequence (whole entry): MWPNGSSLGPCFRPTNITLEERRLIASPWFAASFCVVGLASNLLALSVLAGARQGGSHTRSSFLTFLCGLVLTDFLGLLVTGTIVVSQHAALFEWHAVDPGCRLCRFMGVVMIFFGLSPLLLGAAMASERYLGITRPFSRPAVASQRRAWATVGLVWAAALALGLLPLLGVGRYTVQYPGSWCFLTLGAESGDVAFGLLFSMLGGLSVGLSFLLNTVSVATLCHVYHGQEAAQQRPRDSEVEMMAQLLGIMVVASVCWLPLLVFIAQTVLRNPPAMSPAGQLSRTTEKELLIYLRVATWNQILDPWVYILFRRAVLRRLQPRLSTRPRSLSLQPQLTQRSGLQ
Nature of the series: Irreversible antagonist activity against human thromboxane A2 receptor alpha expressed in QBI-HEK293A cells assessed as reduction in I-BOP-induced inositol monophosphate production at 1 uM incubated for 15 to 60 mins before I-BOP addition and measured after 6 consecutive drug washout by HTRF assay. It is filed as functional, cell-based. Conditions: HEK293-A. The gist of the method: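 Washout variant: hTP cells preincubated 15 min with compound (1 μM; 10 μM for some), then 6 consecutive wash cycles of ~50-fold dilution each before 0.8 nM I-BOP. Relative IP1 determined. Controls received I-BOP alone or no treatment; ANOVA with Dunnett's test against the +I-BOP condition.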
Background: Time-resolved FRET reads energy transfer from a long-lived donor to a nearby acceptor.

For a further series, the target named is T2, Thromboxane A2 receptor (Homo sapiens, UniProt P21731).
T2 sequence (P21731 whole entry): T1 sequence (whole entry)
Nature of the series: Antagonist activity against human thromboxane A2 receptor alpha expressed in QBI-HEK293A cells assessed as reduction in I-BOP-induced inositol monophosphate production incubated for 15 to 60 mins before I-BOP addition by HTRF assay. The series is classed as functional, cell-based, HEK293-A. The gist of the method:
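Stably transfected HEK-293 cells expressing human TP receptor α preincubated 15 min with a range of antagonist concentrations, then stimulated with agonist I-BOP at 0.2 nM. IP1 (metabolite of IP3) quantified after a further 1 h as the activation read-out. IC50 from concentration–response curves; mean and SD of one or more assays run in triplicate.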

Series [2] addresses T1, Thromboxane A2 receptor (Homo sapiens). In words: Antagonist activity against human thromboxane A2 receptor alpha expressed in QBI-HEK293A cells assessed as reduction in I-BOP-induced inositol monophosphate production at 1 uM incubated for 15 to 60 mins before I-BOP addition by HTRF assay. It is filed as functional, cell-based. Conditions: HEK293-A. The gist of the method:
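hTP-expressing HEK-293 cells exposed to 1 μM antagonist for 15 or 60 min, then 0.8 nM I-BOP added without washing. Relative IP1 levels measured. Controls received I-BOP alone or no treatment.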

For series [3] the target is unchanged. In words: Irreversible antagonist activity against human thromboxane A2 receptor alpha expressed in QBI-HEK293A cells assessed as reduction in I-BOP-induced inositol monophosphate production at 1 uM incubated for 15 to 60 mins before I-BOP addition and measured after 4 consecutive drug washout by HTRF assay. It is filed as functional, cell-based. Conditions: HEK293-A. The gist of the method: (§1)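 TP receptor α HEK-293 cells given 1 μM compound for 15 or 60 min, then four consecutive wash cycles, each about 50-fold dilution and separated by 15 min equilibration, before 0.8 nM I-BOP. IP1 then measured. Controls received I-BOP alone or no treatment; ANOVA with Dunnett's test against the […] at each time.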

Series [4] has the same target. Conditions: HEK293-A, 1 uM.
Series [5] shares this target. Nature of the series: Reversible antagonist activity against human thromboxane A2 receptor alpha expressed in QBI-HEK293A cells assessed as reduction in I-BOP-induced inositol monophosphate production at 1 uM incubated for 15 to 60 mins before I-BOP addition and measured after 4 consecutive drug washout by HTRF assay. The series is classed as functional, cell-based. Conditions: HEK293-A. In a few lines: as §1

Series [6] is described as follows: Stability in presence of 10 mM glutathione in pH 7.0 aqueous buffer after 3 hrs. The series is classed as physicochemical. The note with it: pH 7, 3 h. In a few lines:
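Equimolar glutathione and CPD derivative, each at 10 mM, incubated in aqueous buffer at pH 7 for 3 h. Consumption of the starting dione monitored.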

For series [7], the target named is T1, Thromboxane A2 receptor (Homo sapiens). Nature of the series: Irreversible antagonist activity against human thromboxane A2 receptor alpha expressed in QBI-HEK293A cells assessed as reduction in I-BOP-induced inositol monophosphate production at 1 uM at 4 degC incubated for 15 to 60 mins before I-BOP addition and measured after 6 consecutive drug washout by HTRF assay. It is filed as functional, cell-based. Conditions: HEK293-A. The gist of the method: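 Six-wash washout protocol (each wash ~50-fold dilution) run at 4 °C to suppress endocytosis and receptor trafficking. Human TP receptor-expressing cells, then I-BOP stimulation and IP1 read-out.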

For series [8], the target named is T3, Prostaglandin E2 receptor EP1 subtype (Homo sapiens) (UniProt P34995).
T3 sequence (whole entry): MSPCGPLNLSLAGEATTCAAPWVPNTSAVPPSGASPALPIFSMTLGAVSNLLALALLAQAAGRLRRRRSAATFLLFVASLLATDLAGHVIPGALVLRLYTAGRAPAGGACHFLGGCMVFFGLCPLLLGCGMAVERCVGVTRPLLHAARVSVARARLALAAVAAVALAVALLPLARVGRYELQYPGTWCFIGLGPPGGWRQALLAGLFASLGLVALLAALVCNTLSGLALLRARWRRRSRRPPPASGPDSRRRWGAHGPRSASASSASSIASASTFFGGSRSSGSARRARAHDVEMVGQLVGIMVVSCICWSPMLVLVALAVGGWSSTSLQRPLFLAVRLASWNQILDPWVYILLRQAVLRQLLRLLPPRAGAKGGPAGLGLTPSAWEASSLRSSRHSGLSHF
Nature of the series: Antagonist activity against human EP1 receptor expressed in QBI-HEK293A cells assessed as reduction in 17-PGE2-induced inositol monophosphate production at 1 uM incubated for 15 to 60 mins before […] addition by HTRF assay. The series is classed as functional, cell-based. The note with it: HEK293-A.

A further series has as its system Plasma. In words: Stability in CD1 mouse plasma at 1 uM after 1 hr at 37 degC by UPLC-ESI-MS/MS method. It is filed as ADME, cell-free. The gist of the method: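 Free compound concentration followed during 1 h incubation in plasma.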

The source made the active and inactive calls. The calls are words filed in the database; no cut-off is given here.

Consider `O=C1C(c2ccccc2)=C(O)CC1Cc1cccc(CCNS(=O)(=O)c2ccc(Cl)cc2)c1` (single isomer, unassigned; (+)), for which, in series [1], the inhibition result is “Active”.
`O=C1C(c2ccccc2)=C(O)CC1Cc1cccc2c1CCC(NS(=O)(=O)c1ccc(Cl)cc1)C2` (centres undefined): the IC50 on Thromboxane A2 receptor was found to be 3.9 nM. The inhibition entry in [1] was “Active”.
For `O=C1C(c2ccccc2)=C(O)CC1Cc1cccc(CCNS(=O)(=O)c2ccc(Cl)cc2)c1` (racemic) [listing 1 of 2 here], the inhibition entry in series [1] is “Active”.
On to `O=C1C(Cc2ccccc2)=C(O)CC1Cc1cccc2c1CCC(NS(=O)(=O)c1ccc(Cl)cc1)C2` (centres undefined), for which the IC50 on Thromboxane A2 receptor amounted to 29.2 nM. The inhibition result in [1] is “Active”.
Regarding `COc1ccc(C2=C(O)CC(Cc3cccc4c3CCC(NS(=O)(=O)c3ccc(Cl)cc3)C4)C2=O)cc1` (centres undefined), the IC50 on Thromboxane A2 receptor worked out at 0.052 nM. In addition, the inhibition result in [2] and in series [3] was “Active” each time.
For `O=C1C(c2ccccc2)=C(O)CC1Cc1cccc(CCNS(=O)(=O)c2ccc(Cl)cc2)c1` (racemic) [listing 2 of 2 here], at Thromboxane A2 receptor, the IC50 turned out to be 59 nM.
With `O=C(O)Cc1cccc2c1CCC(NS(=O)(=O)c1ccc(Cl)cc1)C2` (centres undefined), the IC50 at Thromboxane A2 receptor was 10.7 nM. Moreover, the inhibition result in [2], in series [4] and in series [5] was “Active” in each case.
For `Cc1cccc(C)c1C1=C(OCC(C)C)CC(Cc2cccc3c2CCC(NS(=O)(=O)c2ccc(Cl)cc2)C3)C1=O` (centres undefined), the IC50 at Thromboxane A2 receptor came to 2760 nM.
Consider `O=C1C(c2ccc(F)cc2)=C(O)CC1Cc1cccc2c1CCC(NS(=O)(=O)c1ccc(Cl)cc1)C2` (centres undefined), for which, at Thromboxane A2 receptor, the IC50 is 6.5 nM. For the same molecule, in series [1], the inhibition entry was “Active”.
For `Cc1cccc(C)c1C1C(=O)CCC1=O`, the Stability result in series [6] is “Stable”.
For `O=C(O)CCc1cccc(CCNS(=O)(=O)c2ccc(Cl)cc2)c1`, the inhibition result in series [5] was “Active”.
For `Cc1cccc(C)c1C1=C(O)CC(Cc2cccc3c2CCCC3)C1=O` (centres undefined), the IC50 on Thromboxane A2 receptor was 891 nM. Besides, in [5], the inhibition result is “Active”.
Take `Cc1cccc(C)c1C1=C(O)CC(Cc2cccc3c2CCC(NS(=O)(=O)c2ccc(Cl)cc2)C3)C1=O` (centres undefined): the IC50 at Thromboxane A2 receptor was 0.015 nM. The inhibition result in series [7], in series [1], in series [2] and in series [3] was “Active” throughout. In addition, the inhibition entry in [8] is “inactive”. For the same molecule, in the series with Plasma, the Stability result is recorded as “Stable”.
For `Cc1ccc2c(c1CCC(=O)O)CC[C@@H](NS(=O)(=O)c1ccc(Cl)cc1)C2` [TERUTROBAN], the IC50 at Thromboxane A2 receptor came out at 16.4 nM.
Take `CC1=C(O)CC(Cc2cccc3c2CCC(NS(=O)(=O)c2ccc(Cl)cc2)C3)C1=O` (centres undefined): the IC50 at Thromboxane A2 receptor was found to be 11.2 nM. In addition, the inhibition result in series [2] and in series [5] was “Active” in each case.
As to `O=C1C(C2CCCCC2)=C(O)CC1Cc1cccc(CCNS(=O)(=O)c2ccc(Cl)cc2)c1` (centres undefined), on Thromboxane A2 receptor, the IC50 turned out to be 892 nM. Also, the inhibition result in series [5] was “Active”.

Source of the values: ChEMBL document CHEMBL3351871, “Potent, long-acting cyclopentane-1,3-Dione thromboxane (A2)-receptor antagonists” (ACS Med Chem Lett, 2014).
